# Shown are actives, neighbours in structure and some others; about 2.6% of the full set was active somewhere.
# IMP-1 inh-1: blocks Pseudomonas aeruginosa IMP-1 metallo-beta-lactamase; purified IMP-1, nitrocefin hydrolysis, epi-absorbance fluorescence; inhibition, % at 5.6 µM; AID 1556; actives 0.45% (n = 290,000);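 active = inhibition above the mean plus 3 SD of all compounds in the same screening run, cut at about 4.5% in these data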;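 note: 0% = IMP-1 with DMSO and 100% = DMSO wells lacking enzyme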
#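 system = purified recombinant IMP-1 beta-lactamase | amount = 0.2 nM IMP-1, as dispensed | medium = HEPES buffer pH 7.1 with ZnSO4 and Brij 35 | times = 25 °C, 15 min preincubation, 25 min reaction | detection = plate fluorescence quenching by hydrolysis product, ex 480/em 530 nm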
# ARFGAP1 inhibitor: rat ARFGAP1 inhibition; Arfgap1-stimulated ARF1 GTP hydrolysis, GDP FP detection; inhibition, % at 16.5 µM; actives 0.26% (n = 360,000); AID 651572;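 active = inhibition above a per-plate limit, mean inhibition of low control wells plus 3 SD, cut at about 25% in these data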;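 note: 0% = DMSO wells with enzyme and 100% = wells lacking Arfgap1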
# Target sequence (Q62848 1-136 limits assumed): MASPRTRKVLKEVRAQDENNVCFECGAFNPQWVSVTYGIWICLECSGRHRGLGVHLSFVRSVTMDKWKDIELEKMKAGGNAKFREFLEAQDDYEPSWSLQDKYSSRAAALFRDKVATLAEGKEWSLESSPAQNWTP
#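 Repeats: one replicate per compound; assay system: rat Arfgap1 catalytic domain, aa 1-136; times: enzyme reaction 120 min at 25 °C after 20 min preincubation; detection: FP of antibody-bound GDP Alexa 633 tracer, ex 620/em 688 nm; benchmarks: high control wells lacking Arfgap1, low control full reaction with DMSO; reagent: human ARF1(Δ1-17)-GTP substrate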
# ASAP1 GAP inh: inhibitors of human ASAP1 ArfGAP activity. Q9ULH1. ASAP1-stimulated ARF1 GTP hydrolysis, GDP FP detection. inhibition, % at 16.5 µM. actives 0.19% (n = 360,000). AID 624377; in the data active = inhibition above about 25%;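 note: 0% = vehicle with enzyme and substrate and 100% = no enzyme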
# Calb FLC: affects C. albicans growth with fluconazole | AID 1979 | C. albicans CaCi-2 + fluconazole, Alamar Blue growth, 48 h | growth inhibition, % (concentration not given with the values) | actives 0.57% (n = 300,000);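 active = growth inhibition above about 58% in most replicates, limit read from the data, passing the limit was not always enough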;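 note: all wells also contain fluconazole at 8 µg/ml as a sub-toxic cotreatment; 0% = median of DMSO wells and 100% = median of geldanamycin control wells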
# PHOSPHO1 inh: inhibitors of human PHOSPHO1 phosphatase; Q8TCT1; actives 1.1% (n = 290,000); recombinant PHOSPHO1, absorbance phosphatase assay; inhibition, % at 13.3 µM; in the data active = inhibition above about 60%
# VIM-2 inhibitor: blocks Pseudomonas aeruginosa VIM-2 metallo-beta-lactamase. purified VIM-2, nitrocefin hydrolysis, epi-absorbance fluorescence. inhibition, % at 5.6 µM. actives 0.89% (n = 290,000);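 active = inhibition above the mean of all tested compounds plus 3 SD, cutoff set per screening run, cut at about 7.5% in these data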;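 note: red hydrolysis product quenches plate fluorescence so inhibitors raise well fluorescence; 0% = enzyme with DMSO and 100% = DMSO without enzyme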
# IMP-1 inh-2: blocks IMP-1 metallo-beta-lactamase in VIM-2 selectivity screen; shares compounds with VIM-2 inhibitor; purified IMP-1, nitrocefin hydrolysis, epi-absorbance fluorescence; inhibition, % at 5.6 µM; 1,300 tested, under 10 active; call rule not given here;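 note: 0% = enzyme with vehicle and 100% = vehicle without enzyme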
# VIM-2 FRET inh: counter-screen for VIM-2 inhibitors: epi-absorbance artifacts via FRET. purified VIM-2, CCF2 FRET substrate hydrolysis. AID 1857. inhibition, % at 5.6 µM. shares compounds with VIM-2 inhibitor. actives 23% (n = 1,300);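 active = inhibition above the mean of all tested compounds plus 3 SD, cut at about 19% in these data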;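 note: 0% = VIM-2 plus DMSO and 100% = no enzyme wells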
# TEM-1 counter: blocks E. coli TEM-1 beta-lactamase in VIM-2 selectivity screen; shares compounds with VIM-2 inhibitor; Purified TEM-1, nitrocefin hydrolysis, epi-absorbance fluorescence; actives 3% (n = 1,300); inhibition, % at 5.6 µM;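 active = inhibition above that campaign's mean inhibition plus 3 SD, cut at about 0.46% in these data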;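 note: 0% = TEM-1 with DMSO and 100% = TEM-1 with 100 µM potassium clavulanate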
# Target sequence (P62593 whole entry, looked up): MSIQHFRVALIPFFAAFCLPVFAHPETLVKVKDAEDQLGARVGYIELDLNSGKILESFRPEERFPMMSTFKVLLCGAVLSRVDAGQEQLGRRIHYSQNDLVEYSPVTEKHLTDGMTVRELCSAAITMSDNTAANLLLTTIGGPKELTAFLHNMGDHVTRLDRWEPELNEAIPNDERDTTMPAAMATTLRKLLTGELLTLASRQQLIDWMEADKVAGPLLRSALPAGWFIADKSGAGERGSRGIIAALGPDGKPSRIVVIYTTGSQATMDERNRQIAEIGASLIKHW
# VIM-2 inh conf: confirmation of P. aeruginosa VIM-2 metallo-beta-lactamase inhibitors. shares compounds with VIM-2 inhibitor. purified VIM-2, nitrocefin hydrolysis, epi-absorbance. inhibition, % at 5.6 µM. actives 96% (n = 1,300). AID 2187;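 active = inhibition of the VIM-2 beta-lactamase enzyme above about 11% from the earlier first-round screen, limit read from the data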;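 note: 0% = VIM-2 with DMSO and 100% = buffer wells without enzyme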
# Active calls of the source: *; · = not tested or not shown.
SMILES,IMP-1 inh-1,ARFGAP1 inhibitor,ASAP1 GAP inh,Calb FLC,PHOSPHO1 inh,VIM-2 inhibitor,IMP-1 inh-2,VIM-2 FRET inh,TEM-1 counter,VIM-2 inh conf
COC(=O)N1C[C@H](OCc2cn(-c3ccc(OC)cc3)nn2)[C@H]2C[C@@H]1c1ccccc1O2,·,2,-2,·,·,·,·,·,·,·
COC(=O)c1ccc(Nc2cc(C)nc3ccc(C)cc23)cc1,-2,3,-6,-11,-4,5,·,·,·,·
CCN(CC)CCC(=O)Nc1cccc2c1C(=O)c1ccccc1C2=O,-1,11,-6,-16,3,33*,-2,-1,-9,45*
COc1ccc(Cl)cc1C(=O)NCCCn1ccnc1,3,-10,10,17,34,6,·,·,·,·
COc1ccc(OC)c(Nc2nnc(C)c(=O)[nH]2)c1,-2,-7,7,3,32,-4,·,·,·,·
CNc1cc(C)c(C#N)c2nc3ccccc3n12,-5,3,-11,-9,24,24*,-3,2,-7,35*
COCCN1C(=O)COc2ccccc2C1C(=O)Nc1ccc2c(c1)OCCO2 (configuration not stated),·,-3,13,·,·,·,·,·,·,·
O=C1c2cccc3cccc(c23)C(=O)N1CC1CCN(CC(O)COCc2ccc3c(c2)OCO3)CC1 (configuration not stated),-1,1,11,-33,10,16*,-3,-5,-6,24*
Cc1c(N2C(=O)/C(=C\c3ccccc3O)SC2=S)c(=O)n(-c2ccccc2)n1C,-7,4,-13,2,-61,1,·,·,·,·
CCc1c(Cc2cccc(F)c2)ncn1CCc1ccccc1OC,·,6,-4,·,·,·,·,·,·,·
O=C(c1cc(-c2ccccc2)nc2ccccc12)N1CCCC1,-4,9,6,18,14,-2,·,·,·,·
Cc1c(OCC(=O)N2CCC(C(N)=O)CC2)ccc2c3c(c(=O)oc12)CCCC3,-1,10,8,-10,3,12*,-3,-3,-15,19*
C#CCOc1ccccc1C(=O)NNc1ccc([N+](=O)[O-])cc1[N+](=O)[O-],·,7,2,·,·,·,·,·,·,·
COc1ccccc1-c1nc(C#N)c(NCCCn2ccnc2)o1,-1,-4,12,-3,51,18*,-4,-6,-5,35*
N#Cc1ccc2nc(-c3ccc(CN4CCC(c5nc6ccccc6[nH]5)CC4)cc3)c(-c3ccccc3)nc2c1,·,-5,-6,·,·,·,·,·,·,·
COc1cc(/C=N/N(CCO)C2=NS(=O)(=O)c3ccccc32)cc(OC)c1OC,-5,-3,-1,-6,36,12*,-3,-4,-6,21*
O=C(O)Cn1cc(/C=C2/SC(=O)N(CC(=O)N3CCCCCC3)C2=O)c2ccccc21,-1,-4,-5,9,22,3,·,·,·,·
CCN1CCN(Cc2ccc(NC(=O)c3cc(NC(=O)c4nccnc4N)cc(OC)c3)cc2C(F)(F)F)CC1,·,2,19,-3,16,·,·,·,·,·
Cc1cccc(-n2c(CCn3nc(C)c([N+](=O)[O-])c3C)n[nH]c2=S)c1,-5,1,15,17,97*,17*,-4,46*,-7,30*
COC(=O)c1c(NC(=O)c2ccc(S(=O)(=O)N3CCOCC3)cc2)sc2c1CCN(C)C2,-1,6,-1,·,-6,78*,-2,-1,-7,85*
O=C1OCC2=Nc3cccc4cccc(c34)N12,·,7,-1,·,·,·,·,·,·,·
OCCN(CCO)c1nc(N2CCCCC2)c2nc(N(CCO)CCO)nc(N3CCCCC3)c2n1,12*,4,3,·,-14,7,·,·,·,·
CCCN1CCCCC(NC(=O)c2ccccc2C)C1=O (configuration not stated),·,14,-1,·,·,·,·,·,·,·
CN1CCN(c2ccc(NC(=O)c3cccc(OCc4ccccc4)c3)cc2)CC1,-1,13,-11,-7,24,12*,-3,0,-5,28*
